T cruzi growth-1 – T. cruzi intracellular proliferation inhibitors, primary screen, cell-based, beta-gal Tulahuen parasites, NIH3T3 host, luminescence; inhibition, % at 8.34 µM; actives 5.9% (n = 77,000); AID 624255, 2012; T. cruzi beta-gal in NIH3T3, GalScreen luminescence, 90 h;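 active = mean inhibition above about 93%, with at least 55% of replicates each passing it, limit read from the data, passing the limit was not always enough; inconclusive = only one of those two conditions holds; inactive = neither condition holds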
KDM4C inh – inhibitors of GASC-1 (KDM4C) histone demethylase, primary screen, biochemical, single concentration HTS | AID 720574, 2013 | actives 0.15% (n = 96,000) | GST-KDM4C 2-372, H3K9me3 peptide, LANCE TR-FRET | inhibition, % at 12.5 µM | Lysine-specific demethylase 4C (Homo sapiens), Q9H3R0;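 active = mean replicate inhibition above about 25%, with at least 55% of replicates also reaching it, limit read from the data, passing the limit was not always enough; inconclusive = only one of those two conditions met; inactive = neither condition met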
Target sequence (Q9H3R0 2-372 limits assumed): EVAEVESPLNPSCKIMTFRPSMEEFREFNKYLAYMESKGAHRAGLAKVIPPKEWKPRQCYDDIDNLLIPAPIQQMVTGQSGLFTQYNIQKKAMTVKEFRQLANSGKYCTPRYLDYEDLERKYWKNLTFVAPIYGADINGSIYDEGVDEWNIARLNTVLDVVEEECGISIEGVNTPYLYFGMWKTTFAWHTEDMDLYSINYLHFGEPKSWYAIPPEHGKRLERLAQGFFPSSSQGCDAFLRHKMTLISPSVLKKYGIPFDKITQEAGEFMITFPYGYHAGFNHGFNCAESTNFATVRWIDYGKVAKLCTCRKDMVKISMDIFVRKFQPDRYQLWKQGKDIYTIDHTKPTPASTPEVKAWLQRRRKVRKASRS
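Test system: N-terminal GST-fused human GASC-1 (KDM4C) fragment, residues 2-372; quantity: GASC-1 enzyme at 10 nM final in reaction; dosing: single dose; schedule: 30 min demethylation and 1 h detection at room temperature; signal: LANCE TR-FRET, excitation 340 nm, emissions 618 and 671 nm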
IDH1 R132H inh – inhibitors of IDH1 R132H reductase, primary screen, biochemical, plate reader, single point; diaphorase/resazurin fluorescence, 60 min; inhibition, % at 10 µM; Isocitrate dehydrogenase [NADP] cytoplasmic (Homo sapiens), O75874; actives 0.18% (n = 70,000); in the data active = inhibition above about 34%; inconclusive = no clear call, values can overlap the other calls; inactive = below about 11%;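 also: 0% = DMSO and 100% = no enzyme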
T cruzi growth-2 – T. cruzi intracellular proliferation inhibitors, confirmation, cell-based, NIH3T3 host, beta-gal parasite, luminescence, cherry-pick | shares compounds with T cruzi growth-1 | T. cruzi beta-gal in NIH3T3, GalScreen luminescence, 90 h | inhibition, % at 8.35 µM | actives 72% (n = 5,600);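 active = mean replicate inhibition above about 95% and at least 55% of replicates individually reaching it, limit read from the data; inconclusive = only one of the two criteria is met; inactive = neither criterion is met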
T cruzi growth-3 – inhibitors of intracellular T. cruzi replication, confirmation, NIH3T3 host cells, beta-gal parasites, cherry-pick, set 2; actives 21% (n = 5,600); shares compounds with T cruzi growth-1; inhibition, % at 2.09 µM; T. cruzi beta-gal in NIH3T3, GalScreen luminescence, 90 h;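 active = mean inhibition above about 95%, with at least 55% of replicates also reaching it, limit read from the data; inconclusive = meets just one of the two conditions; inactive = meets neither condition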;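 also: plate controls were neutral control median for no effect and positive control median for full effect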
3T3 cytotox – cytotoxicity in mouse NIH/3T3 fibroblasts, confirmation, cytotoxicity control for T. cruzi proliferation inhibitor project, cell-based, cherry-pick, single point | shares compounds with T cruzi growth-1 | NIH/3T3 viability, CellTiter-Glo ATP luminescence, 90 h | cytotoxicity (signal decrease), % at 8.35 µM | actives 14% (n = 5,600) | AID 651742, 2012;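 active = mean signal decrease across replicates above about 35% based on untreated-well scatter, with enough replicates individually passing, limit read from the data; inconclusive = no rule stated though some were filed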;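 also: 0% = median of neutral control wells and 100% = median of positive control wells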
NIH3T3 tox 2 – NIH/3T3 fibroblast cytotoxicity, confirmation, cytotoxicity control, cell-based, cherry-pick, single point, set 2 | shares compounds with T cruzi growth-1 | NIH/3T3 viability, CellTiter-Glo ATP luminescence, 90 h | inhibition, % at 24.9 µM | actives 56% (n = 5,600);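 active = mean loss of cell viability signal at or above a set limit, and enough replicates individually reaching it; inconclusive = meets only the mean limit or only the replicate share; inactive = meets neither condition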;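 also: 0% = median of neutral control wells and 100% = median of positive control wells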
* hit, by the source's call; ? = inconclusive; / = not tested or not shown. The full list was thinned out, with hits kept by preference.

SMILES	T cruzi growth-1	KDM4C inh	IDH1 R132H inh	T cruzi growth-2	T cruzi growth-3	3T3 cytotox	NIH3T3 tox 2
COCc1cc(C)n(CC(=O)Nc2cc(Cl)ccc2OC)c(=O)c1C#N	/	/	0	/	/	/	/
CC(C)NC(=O)N1[C@H](CO)[C@H](c2ccc(C#CC3CC3)cc2)[C@@H]1C#N	76	-1	/	/	/	/	/
C[C@@H]1CCCCO[C@H](CN(C)S(=O)(=O)c2cccs2)[C@@H](C)CN([C@H](C)CO)C(=O)c2cc(NC(=O)Nc3ccc(F)cc3)ccc2O1	-18	5	/	/	/	/	/
C[C@@H]1CCCCO[C@H](CN(C)Cc2ccncc2)[C@H](C)CN([C@@H](C)CO)C(=O)c2cc(NC(=O)c3ccccc3)ccc2O1	12	0	/	/	/	/	/
C[C@@H]1CN([C@@H](C)CO)C(=O)Cc2cc(NC(=O)Nc3ccccc3)ccc2O[C@@H]1CN(C)Cc1ccncc1	57	-1	23	/	/	/	/
COC(=O)c1ccccc1NC(=O)Cc1coc2c(C)c(C)ccc12	/	/	1	/	/	/	/
C[C@H](CO)N1C[C@H](C)[C@H](CN(C)C(=O)Nc2cccc3ccccc23)OCCCC[C@H](C)Oc2ccc(NC(=O)Nc3ccccc3)cc2C1=O	-18	0	/	/	/	/	/
COc1ccc(NC(=O)CN(C)S(=O)(=O)c2ccc(C)cc2)cc1OC	/	/	0	/	/	/	/
O=C(Nc1ccccc1F)N1CCCCN2[C@H](CO)[C@@H](c3ccc(/C=C/c4ccccc4)cc3)[C@@H]2C1	112*	-2	/	98*	101*	12	105*
COc1ccc(OCC(=O)Nc2cccc(C(=O)O)c2C)cc1	/	/	-1	/	/	/	/
COC(=O)N(C)C[C@H]1OCc2cn(nn2)CCCC(=O)N([C@@H](C)CO)C[C@H]1C	?	1	-2	25	4	21	?
O=C(C[C@H]1CC[C@H]2[C@@H](COC[C@@H](O)CN2CCC(F)(F)F)O1)NCc1ccc(Oc2ccccc2)cc1	108*	-1	/	85	11	39*	12
CCc1cc(C(=O)OC)c(NC(=S)Nc2cn(CC)nc2C(N)=O)s1	/	/	0	/	/	/	/
Cc1ccc(S(=O)(=O)N(C)C[C@@H]2OCCCC[C@H](C)Oc3ccc(NS(=O)(=O)c4cccs4)cc3C(=O)N([C@H](C)CO)C[C@H]2C)cc1	118*	1	-3	105*	39	8	-2
O=C(C[C@@H]1C[C@@H]2c3cc(NC(=O)Cc4ccncc4)ccc3O[C@@H]2[C@H](CO)O1)NCc1ccc2c(c1)OCO2	/	-3	0	/	/	/	/
CC(C)CC#Cc1cnc2c(c1)C(=O)N([C@@H](C)CO)C[C@@H](C)[C@H](CN(C)S(=O)(=O)c1ccccc1)O2	78	-2	-7	/	/	/	/
CSc1ccccc1NC(=O)C(C)N(c1ccccc1)S(C)(=O)=O (stereo not given)	/	/	0	/	/	/	/
C[C@H](CO)N1C[C@H](C)[C@@H](CN(C)CC2CCCC2)Oc2cc(C3=CCCCC3)ccc2S1(=O)=O	106*	-2	0	97*	77	13	103*
O=C(CC1(O)C(=O)N(Cc2cccc3ccccc23)c2ccccc21)c1ccco1 (stereo not given)	/	/	0	/	/	/	/
C[C@@H]1CN([C@@H](C)CO)C(=O)CCCn2cc(nn2)CO[C@H]1CN(C)Cc1ccccc1	121*	7	-4	-101	-67	-24	-13
CO[C@@H]1CN(C)C(=O)c2cc(NS(=O)(=O)c3ccccc3)ccc2OC[C@H](C)N(Cc2nccs2)C[C@@H]1C	111*	-1	0	74	2	18	45*
O=C(C[C@H]1CC[C@@H](NS(=O)(=O)c2ccccc2)[C@@H](CO)O1)NCc1ccncn1	123*	0	0	101*	17	2	3
COc1ccc(S(=O)(=O)N(C)C[C@@H]2OCc3cnnn3CCCC(=O)N([C@H](C)CO)C[C@H]2C)cc1	-35	-1	/	/	/	/	/

Assay outcomes: PubChem, Broad Institute
